High-throughput results from PubChem.
A selection: hits, their analogues and other compounds. The true share with any hit is near 1.9%.
DNMT1 block: blocks human DNA methyltransferase DNMT1; P26358; DNMT1 molecular beacon, Hinp1I cleavage, fluorescence; inhibition (reported as % activation of signal), % at 10 µM; 360,000 tested, 0.83% active; AID 588458; in the data active = inhibition above about 50%
SUMO HTRF inh: SUMOylation inhibition; P63279; 290,000 tested, 0.36% active; inhibition, % at 35 µM; HTRF SUMOylation assay, SAE1/SAE2 + UBC9, in vitro; AID 2006; in the data active = inhibition above about 50%, passing the limit was not always enough
SUMO1 PPI mod: modulators of human SUMO1-mediated protein-protein interactions; P63165; SUMO1 binding to a labelled peptide, TR-FRET, 1 h; inhibition, % at 20 µM; 360,000 tested, 0.33% active; in the data active = inhibition above about 37%
Target sequence (P63165 whole entry, looked up): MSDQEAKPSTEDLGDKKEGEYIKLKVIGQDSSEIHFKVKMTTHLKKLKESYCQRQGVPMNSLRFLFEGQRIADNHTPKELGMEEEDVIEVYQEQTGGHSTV
LMPTP inh: blocks human LMPTP phosphatase; P24666; recombinant LMPTP-A, OMFP fluorogenic substrate, fluorescence intensity; inhibition, % at 20 µM; 360,000 tested, 0.22% active;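 active = compounds that cut the enzyme signal by at least half of the control window in the single-dose screen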;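 also: plate controls were DMSO wells with enzyme plus substrate for no effect and substrate without enzyme for full effect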
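Test system: LMPTP-A, protein tyrosine phosphatase of low molecular weight; Input: 0.625 nM enzyme; Incubation: 50 min dark incubation at room temperature; Signal: endpoint fluorescence intensity from OMFP dephosphorylation; Read-out basis: % inhibition versus control wells.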
Scp1 inh: blocks human Scp-1 phosphatase activity. Recombinant Scp1, phosphopeptide, malachite green phosphate absorbance. inhibition, % at 20 µM. 340,000 tested, 0.88% active. AID 493091;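 active = inhibition above about 50% at 20 µM, limit read from the data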;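 also: plate controls were DMSO wells with enzyme for no effect and wells lacking enzyme for full effect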
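Test system – truncated SCP-1 phosphatase (76-261aa) · Reagent – Phosphorylated 17-residue peptide substrate · Incubation – 45 min room-temperature reaction, 5 min colour, 30 min stabiliser · Detection – colorimetric phosphate reagent with accelerator and stabiliser, absorbance at 630 nm · Measure – % inhibition at 20 µM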
STEP block: STEP (human) phosphatase inhibition. 360,000 tested, 0.25% active. inhibition, % at 20 µM. recombinant STEP, OMFP fluorogenic substrate, fluorescence;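 active = inhibition at 20 µM, scaled per plate between control wells, above about 37%, limit read from the data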;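 also: 0% = DMSO with enzyme and substrate and 100% = substrate only without enzyme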
Target sequence (P54829 whole entry, looked up): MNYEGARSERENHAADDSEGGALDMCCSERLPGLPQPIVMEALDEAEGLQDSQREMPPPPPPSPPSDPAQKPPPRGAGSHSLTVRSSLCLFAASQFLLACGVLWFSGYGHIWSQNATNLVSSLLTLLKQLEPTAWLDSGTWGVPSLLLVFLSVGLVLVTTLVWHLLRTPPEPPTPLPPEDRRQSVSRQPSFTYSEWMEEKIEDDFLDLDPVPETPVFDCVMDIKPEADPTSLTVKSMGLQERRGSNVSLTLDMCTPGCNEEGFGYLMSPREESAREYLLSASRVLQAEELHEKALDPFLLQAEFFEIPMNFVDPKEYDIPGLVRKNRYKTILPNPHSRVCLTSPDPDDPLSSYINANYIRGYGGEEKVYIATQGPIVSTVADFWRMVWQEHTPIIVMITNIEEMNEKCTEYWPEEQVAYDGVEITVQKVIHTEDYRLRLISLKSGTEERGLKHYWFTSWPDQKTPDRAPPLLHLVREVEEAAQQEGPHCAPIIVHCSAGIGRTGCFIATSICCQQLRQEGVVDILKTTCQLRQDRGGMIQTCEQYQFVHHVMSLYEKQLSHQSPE
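Assay system: isolated STEP enzyme / Timing: 20 min at room temperature, dark / Doses: 20 µM, 1% DMSO / Technique: fluorescence intensity, excitation 480 nm, emission 540 nm / Reagent: fluorogenic phosphatase substrate OMFP at 25 µM final / Measure: percent inhibition scaled to no-enzyme and uninhibited-enzyme controls, plate-pattern corrected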
Scp1 confirm: confirmation of human Scp-1 phosphatase inhibitors; shares compounds with Scp1 inh; recombinant SCP-1 catalytic domain, phosphate release, malachite green absorbance; inhibition, % at 20 µM; 2,500 tested, 61% active; AID 540281;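 also: plate controls were DMSO with enzyme for no effect and buffer wells lacking enzyme for full effect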
MG interference: colorimetric interference in Scp-1 counter-screen | apparent inhibition (interference), % at 20 µM | Colorimetric interference counterscreen, malachite green absorbance 630 nm | AID 540313 | 2,500 tested, under 10 active | shares compounds with Scp1 inh;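 also: compounds added after enzyme reaction finished so only phosphate colour detection is probed; plate controls were DMSO wells with completed Scp-1 reaction for no effect and substrate wells lacking enzyme for full effect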
Scp1 DSF: binds human Scp-1, shifting its melting temperature; thermal shift relative to vanadate control, % at 40 µM; Recombinant SCP1, Sypro Orange thermal shift Tm; shares compounds with Scp1 inh; 1,500 tested, 25% active;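 active = substances whose mean melting-temperature shift, as a percentage of the reference inhibitor's shift, reaches about 5.3%, limit read from the data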;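 also: 0% = Tm of DMSO wells and 100% = Tm with sodium orthovanadate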
An asterisk follows results filed as active; / = no result shown.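 The calls were made as follows, unless noted: active = inhibition of at least 30% at 20 µM; inactive = the rest.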

SMILES	DNMT1 block	SUMO HTRF inh	SUMO1 PPI mod	LMPTP inh	Scp1 inh	STEP block	Scp1 confirm	MG interference	Scp1 DSF
CC(C)Cn1c(SCC(=O)N2CCCc3ccccc32)nc2ccccc2c1=O	/	5	/	/	-5	/	/	/	/
CCCc1cc(=O)oc2cc(OCC(=O)NCc3cccs3)ccc12	4	10	-4	2	-4	-2	/	/	/
CN(C)S(=O)(=O)c1ccc(NC(=O)Cc2ccc(S(=O)(=O)N3CCOCC3)s2)cc1	17	8	-3	3	55*	4	58*	-12	5
CCOc1ccccc1NC(=O)Cn1cnc2c(nnn2-c2cccc(OC)c2)c1=O	3	27	22	0	71*	8	58*	-16	-19
O=C1CSc2ccc(C(=O)N3CCCCC3)cc2N1	-5	/	-1	1	/	2	/	/	/
O=C(NNC(=O)C1CCCC1)c1cc([N+](=O)[O-])cc([N+](=O)[O-])c1	-1	/	-27	-1	-4	2	/	/	/
O=C(COc1ccc(Cl)cc1)Nc1cccc(S(=O)(=O)NC2=NCCCCC2)c1	3	/	2	1	-9	2	/	/	/
CCc1ccc(CNC(=O)c2ccc3nc(C4CCCCC4)oc3c2)nc1	-4	16	0	2	/	-2	/	/	/
O=C(NCc1ccccc1)c1ccc2nccnc2c1	-2	16	-25	-1	-10	-1	/	/	/
CC(=O)N1CCOc2ccc(S(=O)(=O)NC[C@H]3O[C@@H](n4ccc(=O)[nH]c4=O)[C@H](O)[C@@H]3O)cc21	2	/	-1	-1	8	-2	-17	-16	/
O=C(N/N=C/c1cc2ccccc2nc1Cl)/C(=C/c1cccs1)NC(=O)c1ccccc1	-8	23	9	-2	99*	14	35*	-8	3
COc1ccccc1CNC(=O)c1cnccn1	13	11	2	0	56*	-2	57*	-11	0
COc1ccc(C2C(C#N)=C(N)Oc3cccc(O)c32)cc1 (stereo not drawn)	-5	13	-5	3	-8	1	/	/	/
Cc1c(Cl)c(C(F)F)nn1CC(=O)NC1C(=O)N2C(C(=O)O)=C(CSc3nnnn3C)CSC12 (stereo not drawn)	27	12	13	1	68*	7	56*	-19	5
CC(C)CC1C(=O)N(Cc2cn(Cc3ccco3)nn2)CCS(=O)(=O)N1Cc1ccc(-c2ccncc2)cc1 (stereo not drawn)	-6	/	-1	3	/	2	/	/	/
Cn1c(NC(=O)COc2ccccc2)cc(=O)n(C)c1=O	-1	16	3	0	9	2	-13	-17	/
COc1ccc(NC(=O)c2c[nH]c(=O)n(-c3ccc(C)c(C)c3)c2=O)cc1OC	0	1	10	1	-9	-1	/	/	/
O=C(Nc1ccc(Br)cc1)c1ccc(N2C(=O)C3CCCCC3C2=O)cc1 (stereo not drawn)	3	-4	-1	0	0	-1	/	/	/
CCOC(=O)CCC(NC(=O)CCCCC(=O)NC(CCC(=O)OCC)C(=O)OCC)C(=O)OCC (stereo not drawn)	2	4	0	-2	1	-1	/	/	/
N#Cc1cc2cc3c(cc2nc1N1CCCCC1)OCCO3	-16	4	-51	3	-5	5	/	/	/
O=c1c2c(nc3cc(-c4ccc(Cl)cc4)[nH]n13)CCS2	27	15	10	61*	84*	22	31*	-4	2
O=C(Nc1nccs1)c1ccc2nccnc2c1	15	14	18	0	52*	2	63*	1	-2
CC(/C=C/c1ccco1)=N\NC(=O)c1cccnc1	-6	8	-6	0	55*	-2	33*	-11	-16
COc1ccc(S(=O)(=O)NCCSC(C)(C)C)c(Cl)c1Cl	-24	17	3	1	60*	-2	34*	-16	-20
O=c1c2c3c(sc2n(CCN2CCCC2)c(=O)n1Cc1ccco1)CCCCC3	3	-9	5	2	13	4	/	/	/
SMILES	DNMT1 block	SUMO HTRF inh	SUMO1 PPI mod	LMPTP inh	Scp1 inh	STEP block	Scp1 confirm	MG interference	Scp1 DSF
COc1cccc(C(=O)C2CCCN(C(=O)CCC3=NNC(=O)CC3)C2)c1 (stereo not drawn)	0	11	1	-2	4	-2	/	/	/
CCOC(=O)c1cc2c(=O)n3cccc(C)c3nc2n(Cc2ccco2)c1=NC(=O)c1cccnc1	15	16	11	2	52*	-19	44*	-11	6.9*
CCCN(CCC)S(=O)(=O)c1ccc(NC(=O)Cc2cccs2)cc1	13	30	3	4	61*	2	73*	-11	2
Cc1cccc(NC(=O)CN2C(=O)N/C(=C\c3cccn3-c3cccc(C(=O)O)c3)C2=O)c1	34	6	-14	0	18	3	/	/	/
CCNC(=O)C1CCCN(C(=O)c2ccc(OC(F)F)cc2)CC1 (stereo not drawn)	7	/	1	-1	/	-1	/	/	/
CCCCOc1ccc(CNC(=O)NS(=O)(=O)c2ccc(OCC(C)C)cc2)cc1	2	14	2	-1	52*	0	39*	-11	-15
COc1ccccc1C(=O)Nc1c2c(nn1-c1ccc(Cl)cc1)CS(=O)(=O)C2	8	43	-3	7	50*	3	18	-17	/
Oc1ccc(/C=N/Nc2cc(N3CCOCC3)nc(N3CCOCC3)n2)cc1O	-18	-8	-2	2	-7	-3	/	/	/
COc1ccccc1OCCn1c(SCC(=O)O)nc2ccccc21	17	18	2	-2	62*	3	50*	-8	-16
Cc1ccc(-n2nnnc2SCC(=O)NNC(=O)c2ccc([N+](=O)[O-])cc2)cc1	1	27	-16	31	50*	16	41*	-11	0
O=C(Cc1cccs1)Nc1ccc(S(=O)(=O)N2CCCC2)cc1	37	18	-2	7	59*	5	75*	-7	6.1*
